According to ChEMBL document CHEMBL2331369, “Transport by OATP1B1 and OATP1B3 enhances the cytotoxicity of epigallocatechin 3-O-gallate and several quercetin derivatives” (J Nat Prod, 2013):
The source made the active and inactive calls. No cut-off for these calls is given here.

Tests used:
CHO [1] = assay: Inhibition of OATP1B3 haplotype 1 (unknown origin) expressed in CHO cells assessed as reduction of [3H]estrone-3-sulfate at 50 uM after 20 seconds; assay type: cell-based; settings: Homo sapiens
Outline: (§1)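 Uptake in stably transfected CHO cells grown with 10% FBS. Test compound at 50 μM with 1% DMSO as control. Substrates 0.1 μM E3S or E17βG for 20 s, or 0.5 μM DHEAS for 5 min, all at 37 °C. Net OATP uptake is taken as the wild-type CHO signal subtracted. Values are percent of DMSO control, mean ± SEM of one representative of three experiments.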

CHO [2] = assay: Cell cycle arrest in CHO cells expressing OATP1B3 haplotype 1 assessed as accumulation at G0/G1 phase at 10 uM after 48 hrs using propidium iodide staining by flow cytometry; settings: Cricetulus griseus
CHO [3] = assay: Induction of apoptosis in CHO cells expressing OATP1B3 haplotype 1 at 10 uM after 48 hrs using propidium iodide and FITC Annexin V staining by flow cytometry; assay type: functional, Cricetulus griseus
Outline: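 Seeded at 90 000 cells/well for 24 h, then 5 mM sodium butyrate for 24 h, then 10 μM compound for 48 h. Medium and washes pooled with trypsinized cells, spun at 300g for 5 min. Stained with FITC Annexin V plus 4 μg/mL propidium iodide for 20 min in the dark, then flow cytometry. DMSO control; three independent experiments averaged.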

CHO [4] = assay: Inhibition of OATP1B1*1b (unknown origin) expressed in CHO cells assessed as reduction of [3H]dehydroepiandrosterone sulfate at 50 uM after 5 mins; assay type: cell-based; settings: Homo sapiens; outline: as §1
CHO [5] = assay: Inhibition of OATP1B3 haplotype 1 (unknown origin) expressed in CHO cells assessed as reduction of [3H]dehydroepiandrosterone sulfate at 50 uM after 5 mins; assay type: cell-based; settings: Homo sapiens; outline: as §1
CHO [6] = assay: Cytotoxicity against CHO cells expressing OATP1B3 haplotype 1 after 48 hrs by […] CellTiter-Glo assay; assay type: functional, cell-based; settings: Cricetulus griseus
Outline: (§2)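 Seeded at 1600 cells/well, 24 h culture, then 5 mM sodium butyrate induction for 24 h. Cells then exposed to a range of compound concentrations for 48 h in medium with 10% FBS. CellTiter-Glo readout, expressed as percent of DMSO control. IC50 from at least three independent experiments, mean ± SEM.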

CHO [7] = assay: Inhibition of OATP1B1*1b (unknown origin) expressed in CHO cells assessed as reduction of [3H]estrone-3-sulfate at 50 uM after 20 seconds; assay type: cell-based; settings: Homo sapiens; outline: as §1
CHO [8] = assay: Cytotoxicity against CHO cells expressing OATP1B1*1b after 48 hrs by […] CellTiter-Glo assay; assay type: functional, cell-based; settings: Cricetulus griseus; outline: as §2
CHO [9] = assay: Inhibition of OATP1B1*1b (unknown origin) expressed in CHO cells assessed as reduction of [3H]estradiol 17beta-glucuronide at 50 uM after 20 seconds; assay type: cell-based; settings: Homo sapiens; outline: as §1
CHO [10] = assay: Cytotoxicity against wild type CHO cells after 48 hrs by […] CellTiter-Glo assay; assay type: cell-based, Cricetulus griseus; settings: for Activity: chinese hamster, cho; for IC50: Cricetulus griseus, CHO; outline: as §2
CHO [11] = assay: Inhibition of OATP1B3 haplotype 1 (unknown origin) expressed in CHO cells assessed as reduction of [3H]estradiol 17beta-glucuronide at 50 uM after 20 seconds; assay type: cell-based; settings: Homo sapiens; outline: as §1
CHO [12] = assay: Activation of OATP1B3 haplotype 1 (unknown origin) expressed in CHO cells assessed as increase of [3H]estradiol 17beta-glucuronide at 50 uM after 20 seconds relative to control; assay type: cell-based; settings: Homo sapiens; outline: as §1
CHO [13] = assay: Cell cycle arrest in CHO cells expressing OATP1B3 haplotype 1 assessed as accumulation at G0/G1 phase at 1 uM after 48 hrs using propidium iodide and FITC Annexin V staining by flow cytometry; assay type: functional, cell-based; settings: Cricetulus griseus
Outline: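 Cells plated at 90 000/well for 24 h, held 36 h serum-free to synchronize in G0, induced 24 h with 5 mM sodium butyrate, then compound for 48 h. Fixed in 70% ice-cold ethanol at 4 °C overnight, then 40 min in PBS with 25 μg/mL RNase and 12.5 μg/mL propidium iodide. DNA content by flow cytometry; two independent experiments averaged.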

Albumin [14] = target: T1, Albumin (Homo sapiens, UniProt P02768); assay: Binding affinity to human serum albumin at 10 uM; assay type: ADME; settings: isolated protein
T1 sequence (P02768 whole entry): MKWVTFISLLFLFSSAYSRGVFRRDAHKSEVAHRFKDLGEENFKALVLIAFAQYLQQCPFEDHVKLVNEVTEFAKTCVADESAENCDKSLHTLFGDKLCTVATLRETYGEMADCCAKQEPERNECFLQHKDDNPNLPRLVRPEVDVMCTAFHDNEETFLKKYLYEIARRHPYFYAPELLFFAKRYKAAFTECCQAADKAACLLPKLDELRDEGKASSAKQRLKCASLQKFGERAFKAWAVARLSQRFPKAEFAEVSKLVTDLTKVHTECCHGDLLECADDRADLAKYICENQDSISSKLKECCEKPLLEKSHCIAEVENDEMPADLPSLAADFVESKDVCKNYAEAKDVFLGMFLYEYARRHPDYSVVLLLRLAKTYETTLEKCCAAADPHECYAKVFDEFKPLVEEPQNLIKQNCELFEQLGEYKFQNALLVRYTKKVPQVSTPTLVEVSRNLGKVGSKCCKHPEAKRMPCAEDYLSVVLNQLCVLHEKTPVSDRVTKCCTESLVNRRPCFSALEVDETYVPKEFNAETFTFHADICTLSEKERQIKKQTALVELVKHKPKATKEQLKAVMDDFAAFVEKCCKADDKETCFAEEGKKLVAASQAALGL

Plasma = assay: Plasma concentration in human at 1600 mg; assay type: ADME, cell-free
CHO [15] = assay: Induction of apoptosis in CHO cells expressing OATP1B3 haplotype 1 at 1 uM after 48 hrs using propidium iodide and FITC Annexin V staining by flow cytometry; assay type: functional, Cricetulus griseus
Outline: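 Wild-type and OATP1B3 CHO cells plated at 90 000/well for 24 h, induced 24 h with 5 mM sodium butyrate, then compound 48 h (DMSO control). Medium and trypsinized cells pooled, spun 5 min at 300g, PBS-washed. Stained 20 min in the dark with FITC Annexin V and 4 μg/mL propidium iodide, then flow cytometry. Two independent experiments, values averaged.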

CHO [16] = assay: Cytotoxicity against CHO cells expressing OATP1B3 haplotype 1 after 48 hrs by […] CellTiter-Glo assay relative to wild type CHO cells; assay type: functional, Cricetulus griseus
Outline: (§3)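 CHO cells stably expressing OATP1B1*1b or OATP1B3, and wild-type CHO, in DMEM with 10% FBS. Seeded at 1600 cells/well and cultured 24 h. Then 24 h with 5 mM sodium butyrate to induce expression, then graded compound concentrations for 48 h. Viability read by CellTiter-Glo as percent of DMSO control. IC50 from mean ± SEM of at least three independent experiments.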

CHO [17] = assay: Cytotoxicity against CHO cells expressing OATP1B1*1b after 48 hrs by […] CellTiter-Glo assay relative to wild type CHO cells; assay type: functional, Cricetulus griseus; outline: as §3
Albumin [18] = target: T1, Albumin; assay: Binding affinity to human serum albumin at 1 uM; assay type: ADME; settings: isolated protein
CHO [19] = assay: Activation of OATP1B3 haplotype 1 (unknown origin) expressed in CHO cells assessed as increase at 50 uM after relative to control; settings: Homo sapiens

SMILES: O=C(Oc1c(-c2ccc(O)c(O)c2)oc2cc(O)cc(O)c2c1=O)c1cc(O)c(O)c(O)c1
- inhibition (CHO [1]): Active
- Activity (CHO [2]): inactive
- Activity (CHO [3]): 32%
- inhibition (CHO [4]): Active
- inhibition (CHO [5]): Active
- IC50 (CHO [6]): 3.8 µM
- inhibition (CHO [7]): Active
- IC50 (CHO [8]): 3.5 µM
- inhibition (CHO [9]): Active
- Activity (CHO [10]): Non-toxic
- inhibition (CHO [11]): Active

SMILES: Nc1ccc(C(=O)Oc2c(-c3ccc(O)c(O)c3)oc3cc(O)cc(O)c3c2=O)cc1O
- inhibition (CHO [1]): Active
- Activity (CHO [2]): inactive
- Activity (CHO [3]): 70%
- inhibition (CHO [4]): Active
- inhibition (CHO [5]): Active
- IC50 (CHO [6]): 4.1 µM
- inhibition (CHO [7]): Active
- Activity (CHO [8]): inactive
- inhibition (CHO [9]): Active
- Activity (CHO [10]): Non-toxic
- inhibition (CHO [11]): Active

SMILES: O=C(Oc1cc(-c2oc3cc(O)cc(O)c3c(=O)c2O)ccc1O)c1cc(O)c(O)c(O)c1
- inhibition (CHO [1]): Active
- inhibition (CHO [4]): Active
- inhibition (CHO [5]): Active
- IC50 (CHO [6]): 6.8 µM
- inhibition (CHO [7]): Active
- IC50 (CHO [8]): 7.9 µM
- inhibition (CHO [9]): Active
- Activity (CHO [10]): Non-toxic
- inhibition (CHO [11]): Active

SMILES: CCCOc1cc(O)cc2oc(-c3ccc(O)c(O)c3)c(O)c(=O)c12
- fold change (FC) (CHO [12]): 3
- inhibition (CHO [4]): Active
- inhibition (CHO [5]): Active
- IC50 (CHO [6]): 11.8 µM
- inhibition (CHO [7]): Active
- IC50 (CHO [8]): 42.6 µM
- inhibition (CHO [9]): Active
- IC50 (CHO [10]): 111 µM

SMILES: NCCCOc1cc(-c2oc3cc(O)cc(O)c3c(=O)c2O)ccc1O
- inhibition (CHO [1]): Active
- inhibition (CHO [5]): Active
- Activity (CHO [6]): inactive
- Activity (CHO [8]): inactive
- Activity (CHO [10]): Non-toxic
- inhibition (CHO [11]): Active

SMILES: O=C(O[C@@H]1Cc2c(O)cc(O)cc2O[C@@H]1c1cc(O)c(O)c(O)c1)c1cc(O)c(O)c(O)c1 [EPIGALOCATECHIN GALLATE]
- Activity (CHO [13]): Active
- Activity (Albumin [14]): 85%
- concentration (Plasma): 11.3 µM
- Activity (CHO [15]): 15%
- fold change (FC) (CHO [16]): 85
- fold change (FC) (CHO [17]): 35
- Activity (Albumin [18]): 99%
- IC50 (CHO [6]): 3.2 µM
- IC50 (CHO [8]): 7.7 µM
- IC50 (CHO [10]): 271 µM

SMILES: Nc1cc(C(=O)Oc2c(-c3ccc(O)c(O)c3)oc3cc(O)cc(O)c3c2=O)ccc1O
- Activity (CHO [6]): inactive
- Activity (CHO [8]): inactive
- Activity (CHO [19]): Active
- Activity (CHO [10]): Non-toxic
